Assay results from ChEMBL document CHEMBL1772994, “Metabolic stability of 6,7-dialkoxy-4-(2-, 3- and 4-[18F]fluoroanilino)quinazolines, potential EGFR imaging probes” (Bioorg Med Chem, 2011).

Assays:
Hepatocyte = experiment: Metabolic stability in cryopreserved human hepatocytes after 90 mins by radio-TLC assay; assay type: ADME, cell-based; conditions: 1.5 h
Method in brief: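 Cryopreserved female human hepatocytes were thawed and resuspended in modified Krebs-Henseleit buffer, and the radiotracer in buffer was added to cell wells. Incubation was at 37 °C, 5% CO2. Aliquots taken at 5–120 min went into MeOH (2 volumes), were vortexed and centrifuged at 10,000 G for 5 min. Supernatant was run on silica TLC (10% EtOH/EtOAc) and read by radio-TLC scan. Viability was checked by Trypan Blue.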

Mus musculus [1] = experiment: Biodistribution in tumor of EGFR positive-MDA-MB-468 cells-xenografted tumor-bearing nude SCID mouse at 1 to 2 MBq, iv after 1 hr postinjection; assay type: ADME, organism-based, Neoplasm; conditions: in vivo
Method in brief: (§1)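 Nude SCID mice bearing subcutaneous MDA-MB-468 flank xenografts (about 1 million cells), with MDA-MB-435 (about 1 million cells) implanted in the shoulder in some cohorts. Under isoflurane, 1–2 MBq radiotracer in saline was given by tail-vein injection. Mice (n = 4 per time point) were euthanized 1–3 h post injection. Blood, tumor and tissues were weighed and counted, giving decay-corrected %ID/g.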

Mus musculus [2] = experiment: Biodistribution in tumor of EGFR negative-MDA-MB-435 cells-xenografted tumor-bearing nude SCID mouse at 1 to 2 MBq, iv after 1 hr postinjection; assay type: ADME, organism-based, Neoplasm; conditions: in vivo; method in brief: as §1
Bone [3] = experiment: Biodistribution in tumor-bearing nude SCID mouse bone at 1 to 2 MBq, iv after 1 hr postinjection; assay type: ADME, organism-based, Bone element; conditions: in vivo; method in brief: as §1
Bone [4] = experiment: Biodistribution in tumor-bearing nude SCID mouse bone at 1 to 2 MBq, iv after 2 hrs postinjection; assay type: ADME, organism-based, Bone element; conditions: in vivo; method in brief: as §1
Mus musculus [5] = experiment: Biodistribution in tumor of EGFR positive-MDA-MB-468 cells-xenografted tumor-bearing nude SCID mouse at 1 to 2 MBq, iv after 1 to 3 hrs postinjection; conditions: in vivo
Mus musculus [6] = experiment: Biodistribution in tumor of EGFR negative-MDA-MB-435 cells-xenografted tumor-bearing nude SCID mouse at 1 to 2 MBq, iv after 1 to 3 hrs postinjection; conditions: in vivo
Bone [7] = experiment: Biodistribution in tumor-bearing nude SCID mouse bone at 1 to 2 MBq, iv after 3 hrs postinjection; assay type: ADME, organism-based, Bone element; conditions: in vivo; method in brief: as §1
Mus musculus [8] = experiment: Biodistribution in tumor of 1 mg/kg PD153035 pretreated EGFR positive-MDA-MB-468 cells-xenografted tumor-bearing nude SCID mouse 1 to 2 MBq, iv after 1 hr relative to control; assay type: ADME, organism-based, Neoplasm; parameters: dose 1 mg/kg, route intravenous; conditions: in vivo
Method in brief: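 A blocking arm received PD153035 1 mg/kg iv one hour before tail-vein injection of 1–2 MBq radiotracer in saline under isoflurane, compared with a control group. Nude SCID mice bore MDA-MB-468 flank xenografts (n = 4 per time point). Tumor was excised, weighed and counted, giving decay-corrected %ID/g.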

Compound | Stability (Hepatocyte) | Drug uptake (Mus musculus [1]) | Drug uptake (Mus musculus [2]) | Drug uptake (Bone [3]) | Drug uptake (Bone [4]) | Drug uptake (Mus musculus [5]) | Drug uptake (Mus musculus [6]) | Drug uptake (Bone [7]) | Drug uptake (Mus musculus [8])
CCOc1cc2ncnc(Nc3ccc([18F])cc3)c2cc1OCC | Unstable | < 0.6% | < 0.6% | 5% | 5% | < 0.6% | < 0.6% | – | –
CCOc1cc2ncnc(Nc3ccccc3[18F])c2cc1OCC | Stable | < 0.6% | < 0.6% | 2% | – | < 0.6% | < 0.6% | 2% | –
CCOc1cc2ncnc(Nc3cccc([18F])c3)c2cc1OCC | Stable | – | – | – | – | – | – | – | –
COc1cc2ncnc(Nc3cccc([18F])c3)c2cc1OC | Stable | – | – | – | – | – | – | – | –
COc1cc2ncnc(Nc3ccccc3[18F])c2cc1OC | Stable | < 0.6% | < 0.6% | 2% | – | < 0.6% | < 0.6% | 2% | Active
COc1cc2ncnc(Nc3ccc([18F])cc3)c2cc1OC | Unstable | < 0.6% | < 0.6% | 5% | 5% | < 0.6% | < 0.6% | – | –
